Test results as given in ChEMBL document CHEMBL3232897, “Synthesis, antiproliferative and antibacterial activity of new amides of salinomycin” (Bioorg Med Chem Lett, 2014).
In brackets after ≈: the same amount, converted by molar mass. Activity calls are given as the source filed them. No cut-off for these calls is given here.

Key:
[1] = tested on: Staphylococcus aureus; assay: Antibacterial activity against Staphylococcus aureus ATCC 25923; format: functional
[2] = tested on: Staphylococcus epidermidis; assay: Antibacterial activity against methicillin-resistant Staphylococcus epidermidis 468/11; format: functional
In short: (§1)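 In vitro antibacterial test on Staphylococcus strains, including MRSE clinical isolates. Read-outs were growth inhibition zone (mm) and MIC (µg/ml). Ciprofloxacin was the reference antibiotic.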

[3] = tested on: Staphylococcus epidermidis; assay: Antibacterial activity against Staphylococcus epidermidis ATCC 35984; format: functional; in short: as §1
[4] = tested on: Staphylococcus epidermidis; assay: Antibacterial activity against methicillin-resistant Staphylococcus epidermidis 466/11; format: functional; in short: as §1
[5] = tested on: Staphylococcus epidermidis; assay: Antibacterial activity against methicillin-resistant Staphylococcus epidermidis 460/11; format: functional; in short: as §1
[6] = tested on: Staphylococcus epidermidis; assay: Antibacterial activity against methicillin-resistant Staphylococcus epidermidis 488/11; format: functional; in short: as §1
[7] = tested on: Staphylococcus epidermidis; assay: Antibacterial activity against Staphylococcus epidermidis ATCC 12228; format: functional; in short: as §1
[8] = tested on: LoVo; assay: Antiproliferative activity against human LoVo cells; format: functional, cell-based
In short: (§2)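 IC50 is the concentration giving 50% growth inhibition, reported as mean with SD. HL-60/vinc and LoVo/DX are drug-resistant (MDR) sublines of HL-60 and LoVo. BALB/3T3 is a normal murine embryonic fibroblast line.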

[9] = tested on: Staphylococcus epidermidis; assay: Antibacterial activity against methicillin-resistant Staphylococcus epidermidis 459/11; format: functional; in short: as §1
[10] = tested on: Staphylococcus epidermidis; assay: Antibacterial activity against methicillin-resistant Staphylococcus epidermidis 489/11; format: functional; in short: as §1
[11] = tested on: Staphylococcus epidermidis; assay: Antibacterial activity against methicillin-resistant Staphylococcus epidermidis 470/11; format: functional; in short: as §1
[12] = tested on: Staphylococcus epidermidis; assay: Antibacterial activity against methicillin-resistant Staphylococcus epidermidis 467/11; format: functional; in short: as §1
[13] = tested on: Staphylococcus aureus; assay: Antibacterial activity against Staphylococcus aureus ATCC 6538; format: functional
[14] = organism: Homo sapiens; assay: Antiproliferative activity against human HL60/Vinc cells up to 100 ug/ml; format: functional, cell-based
[15] = tested on: Staphylococcus aureus; assay: Antibacterial activity against Staphylococcus aureus ATCC 29213; format: functional
[16] = tested on: Staphylococcus aureus; assay: Antibacterial activity against Staphylococcus aureus NCTC 4163; format: functional
[17] = tested on: BALB/3T3; assay: Antiproliferative activity mouse BALB/3T3 cells up to 100 ug/ml; format: cell-based
[18] = tested on: LoVo; assay: Resistance index, ratio of IC50 for human LoVo/DX cells to IC50 for human LoVo cells; format: functional
In short: (§3)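 Index of resistance is the IC50 in the resistant subline (HL-60/vinc or LoVo/DX) divided by the IC50 in its parental line (HL-60 or LoVo). Each IC50 is the concentration giving 50% growth inhibition. Bands are 0–2 sensitive, 2–10 moderate, above 10 strongly resistant.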

[19] = tested on: HL-60; assay: Antiproliferative activity against human HL60 cells; format: functional, cell-based; in short: as §2
[20] = Antiproliferative activity against human LoVo/DX cells; format: functional, cell-based; in short: as §2
[21] = tested on: Staphylococcus epidermidis; assay: Antibacterial activity against methicillin-resistant Staphylococcus epidermidis 469/11; format: functional; in short: as §1
[22] = tested on: Staphylococcus epidermidis; assay: Antibacterial activity against methicillin-resistant Staphylococcus epidermidis 461/11; format: functional; in short: as §1
[23] = tested on: BALB/3T3; assay: Antiproliferative activity mouse BALB/3T3 cells; format: cell-based; in short: as §2
[24] = tested on: HL-60; assay: Resistance index, ratio of IC50 for human HL60/Vinc cells to IC50 for human HL60 cells; format: functional; in short: as §3
[25] = tested on: LoVo; assay: Selectivity index, ratio of IC50 for mouse BALB/3T3 cells to IC50 for human LoVo cells; format: functional
In short: (§4)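 Selectivity index is the IC50 in normal murine embryonic fibroblasts (BALB/3T3) divided by the IC50 in the respective cancer line (HL-60, HL-60/vinc, LoVo or LoVo/DX). Each IC50 is the concentration giving 50% growth inhibition. SI >1.0 is taken as favourable.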

[26] = Selectivity index, ratio of IC50 for mouse BALB/3T3 cells to IC50 for human LoVo/DX cells; format: functional; in short: as §4
[27] = Selectivity index, ratio of IC50 for mouse BALB/3T3 cells to IC50 for human HL60/Vinc cells; format: functional; in short: as §4
[28] = tested on: HL-60; assay: Selectivity index, ratio of IC50 for mouse BALB/3T3 cells to IC50 for human HL60 cells; format: functional; in short: as §4
[29] = Antiproliferative activity against human HL60/Vinc cells; format: functional, cell-based; in short: as §2

**Q.** Which MIC [1] does the source give for CC[C@@H](C(=O)[C@@H](C)[C@@H](O)[C@H](C)[C@@H]1O[C@@H]([C@@H](CC)C(=O)Nc2ccc(-c3ccc(NC(=O)[C@H](CC)[C@H]4CC[C@H](C)[C@H]([C@@H](C)[C@H](O)[C@H](C)C(=O)[C@H](CC)[C@H]5O[C@]6(C=C[C@@H](O)[C@]7(CC[C@@](C)([C@H]8CC[C@](O)(CC)[C@H](C)O8)O7)O6)[C@H](C)C[C@@H]5C)O4)cc3)cc2)CC[C@@H]1C)[C@H]1O[C@]2(C=C[C@@H](O)[C@]3(CC[C@@](C)([C@H]4CC[C@](O)(CC)[C@H](C)O4)O3)O2)[C@H](C)C[C@@H]1C here?
**A.** 32 µg/mL (≈ 19.4 µM)

**Q.** And the MIC [2]?
**A.** 32 µg/mL (≈ 19.4 µM)

**Q.** What about the MIC [3] of the same compound?
**A.** 32 µg/mL (≈ 19.4 µM)

**Q.** And the MIC [4]?
**A.** 32 µg/mL (≈ 19.4 µM)

**Q.** And the MIC [5]?
**A.** 64 µg/mL (≈ 38.8 µM)

**Q.** And the MIC [6]?
**A.** 32 µg/mL (≈ 19.4 µM)

**Q.** And the MIC [7]?
**A.** 32 µg/mL (≈ 19.4 µM)

**Q.** What about the IC50 [8] of the same compound?
**A.** 8.4 µM

**Q.** And the MIC [9]?
**A.** 32 µg/mL (≈ 19.4 µM)

**Q.** What about the MIC [10] of the same compound?
**A.** 32 µg/mL (≈ 19.4 µM)

**Q.** And the MIC [11]?
**A.** 64 µg/mL (≈ 38.8 µM)

**Q.** And the MIC [12]?
**A.** 16 µg/mL (≈ 9.7 µM)

**Q.** And the MIC [13]?
**A.** 32 µg/mL (≈ 19.4 µM)

**Q.** And the inhibition [14]?
**A.** inactive

**Q.** And the MIC [15]?
**A.** 32 µg/mL (≈ 19.4 µM)

**Q.** What about the MIC [16] of the same compound?
**A.** 16 µg/mL (≈ 9.7 µM)

**Q.** And the Activity [17]?
**A.** Non-toxic

**Q.** And the “Ratio IC50” value [18]?
**A.** 0.38

**Q.** What about the IC50 [19] of the same compound?
**A.** 4.4 µM

**Q.** And the IC50 [20]?
**A.** 3.1 µM

**Q.** What about the MIC [21] of the same compound?
**A.** 64 µg/mL (≈ 38.8 µM)

**Q.** And the MIC [22]?
**A.** 32 µg/mL (≈ 19.4 µM)

**Q.** For CC[C@@H](C(=O)[C@@H](C)[C@@H](O)[C@H](C)[C@@H]1O[C@@H]([C@@H](CC)C(=O)NCCOCCO)CC[C@@H]1C)[C@H]1O[C@]2(C=C[C@@H](O)[C@]3(CC[C@@](C)([C@H]4CC[C@](O)(CC)[C@H](C)O4)O3)O2)[C@H](C)C[C@@H]1C, which IC50 [23] is on record?
**A.** 39.4 µM

**Q.** And the MIC [1]?
**A.** 32 µg/mL (≈ 38.2 µM)

**Q.** And the MIC [2]?
**A.** 64 µg/mL (≈ 76.4 µM)

**Q.** What about the MIC [3] of the same compound?
**A.** 64 µg/mL (≈ 76.4 µM)

**Q.** And the MIC [4]?
**A.** 64 µg/mL (≈ 76.4 µM)

**Q.** What about the “Ratio IC50” value [24] of the same compound?
**A.** 1.74

**Q.** And the “Ratio IC50” value [25]?
**A.** 1.08

**Q.** And the MIC [5]?
**A.** 64 µg/mL (≈ 76.4 µM)

**Q.** And the MIC [6]?
**A.** 64 µg/mL (≈ 76.4 µM)

**Q.** And the MIC [7]?
**A.** 64 µg/mL (≈ 76.4 µM)

**Q.** What about the “Ratio IC50” value [26] of the same compound?
**A.** 2.76

**Q.** And the IC50 [8]?
**A.** 36.7 µM

**Q.** And the MIC [9]?
**A.** 32 µg/mL (≈ 38.2 µM)

**Q.** What about the MIC [10] of the same compound?
**A.** 64 µg/mL (≈ 76.4 µM)

**Q.** And the MIC [11]?
**A.** 64 µg/mL (≈ 76.4 µM)

**Q.** What about the “Ratio IC50” value [27] of the same compound?
**A.** 1.28

**Q.** And the “Ratio IC50” value [28]?
**A.** 2.22

**Q.** And the MIC [12]?
**A.** 32 µg/mL (≈ 38.2 µM)

**Q.** And the MIC [13]?
**A.** 32 µg/mL (≈ 38.2 µM)

**Q.** What about the MIC [15] of the same compound?
**A.** 64 µg/mL (≈ 76.4 µM)

**Q.** What about the MIC [16] of the same compound?
**A.** 32 µg/mL (≈ 38.2 µM)

**Q.** What about the “Ratio IC50” value [18] of the same compound?
**A.** 0.39

**Q.** And the IC50 [19]?
**A.** 17.8 µM

**Q.** What about the IC50 [20] of the same compound?
**A.** 14.3 µM

**Q.** And the MIC [21]?
**A.** 64 µg/mL (≈ 76.4 µM)

**Q.** What about the IC50 [29] of the same compound?
**A.** 30.9 µM

**Q.** What about the MIC [22] of the same compound?
**A.** 64 µg/mL (≈ 76.4 µM)

**Q.** Which results are given for CC[C@@H](C(=O)[C@@H](C)[C@@H](O)[C@H](C)[C@@H]1O[C@@H]([C@@H](CC)C(=O)O)CC[C@@H]1C)[C@H]1O[C@]2(C=C[C@@H](O)[C@]3(CC[C@@](C)([C@H]4CC[C@](O)(CC)[C@H](C)O4)O3)O2)[C@H](C)C[C@@H]1C [SALINOMYCIN]?
**A.** IC50 [23]: 25.8 µM; MIC [1]: 2 µg/mL (≈ 2.66 µM); MIC [2]: 8 µg/mL (≈ 10.7 µM); MIC [3]: 2 µg/mL (≈ 2.66 µM); MIC [4]: 8 µg/mL (≈ 10.7 µM); Ratio IC50 [24]: 4.05; Ratio IC50 [25]: 16.88; MIC [5]: 16 µg/mL (≈ 21.3 µM); MIC [6]: 16 µg/mL (≈ 21.3 µM); MIC [7]: 2 µg/mL (≈ 2.66 µM); Ratio IC50 [26]: 26.08; IC50 [8]: 1.5 µM; MIC [9]: 16 µg/mL (≈ 21.3 µM); MIC [10]: 16 µg/mL (≈ 21.3 µM); MIC [11]: 16 µg/mL (≈ 21.3 µM); Ratio IC50 [27]: 5.45; Ratio IC50 [28]: 22.07; MIC [12]: 16 µg/mL (≈ 21.3 µM); MIC [13]: 2 µg/mL (≈ 2.66 µM); MIC [15]: 4 µg/mL (≈ 5.33 µM); MIC [16]: 2 µg/mL (≈ 2.66 µM); Ratio IC50 [18]: 0.65; IC50 [19]: 1.2 µM; IC50 [20]: 1 µM; MIC [21]: 16 µg/mL (≈ 21.3 µM); IC50 [29]: 4.7 µM; MIC [22]: 16 µg/mL (≈ 21.3 µM)
